Data reported in ChEMBL document CHEMBL4414574, “Structure-Based Discovery and Development of a Series of Potent and Selective Bromodomain and Extra-Terminal Protein Inhibitors” (J Med Chem, 2019).
Active and inactive are the calls of the source. The calls are words filed in the database; no cut-off is given here.

How the values were obtained:
AGS = assay: Antiproliferative activity against human AGS cells after 72 hrs by CCK8 or SRB assay; format: functional, cell-based
[1] = AUC (0 to infinity) in rat plasma at 3 mg/kg, iv; format: ADME, organism-based; design: dose 3 mg/kg, route intravenous, time infinity
In short: (§1)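 Compound was given orally or intravenously in 1% DMSO/0.5% HPMC vehicle. Concentrations in plasma, or in brain where stated, gave Tmax, Cmax, T1/2, AUC0-t and AUC0-inf.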

[2] = biological target: Bromodomain-containing protein 7 (Homo sapiens) (UniProt Q9NPI1); assay: Binding affinity to human partial length BRD7 (L125 to R254 residues) expressed in […] assessed as residual binding level at 1 uM measured after 1 hr by quantitative PCR based BROMOscan assay relative to control
In short: (§2)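 A BROMOScan competition-binding panel of 32 bromodomains was run at a single 1 μM compound concentration. Results are primary-screen 'Percent Control', where lower values indicate stronger binding.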

[3] = biological target: Bromodomain adjacent to zinc finger domain protein 2B (Homo sapiens) (UniProt Q9UIF8); assay: Binding affinity to human partial length BAZ2B (S2054 to S2168 residues) expressed in Escherichia coli BL21 cells assessed as residual binding level at 1 uM measured after 1 hr by quantitative PCR based BROMOscan assay relative to control; in short: as §2
MV4-11 [4] = assay: Antitumor activity against human MV4-11 cells xenografted in Balb/c nude mouse assessed as tumor growth inhibition at 50 mg/kg, po administered once daily and measured twice a week by caliper method relative to control; format: functional; conditions: MV4-11, po, read-out: TGI
[5] = Tmax in ICR mouse plasma at 100 mg/kg, po administered via gavage measured after 0.25 to 24 hrs by UPLC/MS analysis; format: ADME, organism-based
In short: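 Male ICR mice dosed orally (3, 10 or 100 mg/kg, per line) in 1% DMSO/0.5% HPMC vehicle; plasma drug levels measured.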

[6] = biological target: Insulin-like growth factor 1 receptor (Homo sapiens) (UniProt P08069); assay: Inhibition of IGF1R (unknown origin) at 10 uM using poly (Glu, Tyr) 4:1 as substrate after 60 mins by ELISA
[7] = biological target: Histone acetyltransferase p300 (Homo sapiens) (UniProt Q09472); assay: Inhibition of EP300 (unknown origin) at 1 uM
In short: (§3)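 Bromodomain binding panel (32 bromodomains) screened at 1 μM; primary binding read-out reported as percent of control, lower values meaning stronger binding.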

HT-29 = assay: Antiproliferative activity against human HT-29 cells after 72 hrs by CCK8 or SRB assay; format: functional, cell-based
[8] = Tmax in dog plasma at 3 mg/kg, po; format: ADME, organism-based, Canis lupus familiaris
In short: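 Oral dosing in 1% DMSO/0.5% HPMC vehicle (dog 3 mg/kg; rat 10 mg/kg); plasma drug levels measured.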

[9] = biological target: Bromodomain-containing protein 2 (Homo sapiens) (UniProt P25440); assay: Inhibition of BRD2 bromodomain 2 (unknown origin); in short: as §3
[10] = Cmax in ICR mouse at 10 mg/kg, po administered via gavage measured after 0.25 to 24 hrs by UPLC/MS analysis; format: ADME, organism-based; design: dose 10 mg/kg, route oral; conditions: in vivo
In short: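 Male ICR mice dosed orally in 1% DMSO/0.5% HPMC vehicle; plasma or brain drug levels used to derive Tmax, Cmax, AUC0-t, AUC0-inf and T1/2.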

MV4-11 [11] = assay: Induction of apoptosis in human MV4-11 cells assessed as reduction in PUMA level after 24 hrs by Western blot analysis; format: functional, cell-based
In short: (§4)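 MV4-11 cells exposed to compound at the indicated doses for 24 h; lysates probed by Western blotting for the target protein, with GAPDH as loading control.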

[12] = biological target: Bromodomain-containing protein 2 (Homo sapiens) (UniProt P25440); assay: Binding affinity to human partial length BRD2 bromodomain 1 isoform 1 (K71 to N194 residues) expressed in Escherichia coli BL21 cells assessed as residual binding level at 1 uM measured after 1 hr by quantitative PCR based BROMOscan assay relative to control; in short: as §2
MV4-11 [13] = assay: Induction of apoptosis in human MV4-11 cells assessed as decrease in full-length caspase-8 level at 10 to 1000 nM after 24 hrs by Western blot analysis; format: functional, cell-based; in short: as §4
NCI-H1299 = assay: Antiproliferative activity against human NCI-H1299 cells after 72 hrs by CCK8 or SRB assay; format: functional, cell-based
Cytochrome P450 2C9 = Cytochrome P450 2C9 (Homo sapiens, UniProt P11712); assay: Time-dependent inhibition of CYP2C9 in human liver microsomes at 10 uM using diclofenac as substrate preincubated up to 30 mins followed by NADPH generating system addition and measured after 10 mins; format: ADME
In short: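 Human liver microsomes 0.2 mg/mL, 100 mM phosphate pH 7.4, 10 μM test compound, preincubated 0, 5, 10 and 30 min at 37 °C; then NADPH plus probe cocktail (5 μM midazolam, 50 μM testosterone, 5 μM dextromethorphan, 10 μM diclofenac, 50 μM phenacetin, 50 μM S-(+)-mephenytoin) added; 10 min reaction; kobs in units of 10^-4/min.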

[14] = AUC (0 to t) in ICR mouse brain at 50 mg/kg, po administered via gavage measured after 0.25 to 24 hrs by UPLC/MS analysis; format: ADME, organism-based; design: time lower 0.25 hr, dose 50 mg/kg, time upper 24 hr, route oral
In short: (§5)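 Male ICR mice were dosed orally in 1% DMSO/0.5% HPMC vehicle. Plasma (and brain, where stated) concentrations gave Tmax, Cmax, T1/2, AUC0-t and AUC0-inf.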

[15] = biological target: Bromodomain-containing protein 1 (Homo sapiens) (UniProt O95696); assay: Binding affinity to human partial length BRD1 (E556 to A688 residues) expressed in Escherichia coli BL21 cells assessed as residual binding level at 1 uM measured after 1 hr by quantitative PCR based BROMOscan assay relative to control; in short: as §2
[16] = AUC (0 to infinity) in rat plasma at 50 mg/kg, po; format: ADME, organism-based; design: dose 50 mg/kg, time infinity, route oral; in short: as §1
[17] = biological target: Bromodomain-containing protein 9 (Homo sapiens) (UniProt Q9H8M2); assay: Binding affinity to human partial length BRD9 (R130 to V259 residues) expressed in Escherichia coli BL21 cells assessed as residual binding level at 1 uM measured after 1 hr by quantitative PCR based BROMOscan assay relative to control; in short: as §2
[18] = biological target: Bromodomain-containing protein 4 (Homo sapiens, UniProt O60885); assay: Inhibition of BRD4 bromodomain 2 (unknown origin)
[19] = AUC (0 to t) in ICR mouse at 10 mg/kg, po administered via gavage measured after 0.25 to 24 hrs by UPLC/MS analysis; format: ADME, organism-based; design: time 0.25-24 hr, dose 10 mg/kg, route oral; conditions: in vivo; in short: as §5
MDA-MB-468 = assay: Antiproliferative activity against human MDA-MB-468 cells after 72 hrs by CCK8 or SRB assay; format: functional, cell-based
MV4-11 [20] = assay: Induction of apoptosis in human MV4-11 cells assessed as reduction in BID level after 24 hrs by Western blot analysis; format: functional, cell-based; in short: as §4
[21] = biological target: E3 ubiquitin-protein ligase TRIM33 (Homo sapiens) (UniProt Q9UPN9); assay: Binding affinity to human partial length TRIM33 (D882 to A1087 residues) expressed in Escherichia coli BL21 cells assessed as residual binding level at 1 uM measured after 1 hr by quantitative PCR based BROMOscan assay relative to control
In short: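 Bromodomain panel screen (32 bromodomains) run at 1 μM single concentration; primary binding reported as 'Percent Control', lower values meaning stronger interaction.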

[22] = Tmax in rat plasma at 50 mg/kg, po; format: ADME, organism-based
In short: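 Rats dosed orally at 50 mg/kg in 1% DMSO/0.5% HPMC; drug measured in plasma and brain.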

Chain of Bromodomain-containing protein 2 (Homo sapiens) (P25440 whole entry, looked up, the tested form may be a part, canonical isoform): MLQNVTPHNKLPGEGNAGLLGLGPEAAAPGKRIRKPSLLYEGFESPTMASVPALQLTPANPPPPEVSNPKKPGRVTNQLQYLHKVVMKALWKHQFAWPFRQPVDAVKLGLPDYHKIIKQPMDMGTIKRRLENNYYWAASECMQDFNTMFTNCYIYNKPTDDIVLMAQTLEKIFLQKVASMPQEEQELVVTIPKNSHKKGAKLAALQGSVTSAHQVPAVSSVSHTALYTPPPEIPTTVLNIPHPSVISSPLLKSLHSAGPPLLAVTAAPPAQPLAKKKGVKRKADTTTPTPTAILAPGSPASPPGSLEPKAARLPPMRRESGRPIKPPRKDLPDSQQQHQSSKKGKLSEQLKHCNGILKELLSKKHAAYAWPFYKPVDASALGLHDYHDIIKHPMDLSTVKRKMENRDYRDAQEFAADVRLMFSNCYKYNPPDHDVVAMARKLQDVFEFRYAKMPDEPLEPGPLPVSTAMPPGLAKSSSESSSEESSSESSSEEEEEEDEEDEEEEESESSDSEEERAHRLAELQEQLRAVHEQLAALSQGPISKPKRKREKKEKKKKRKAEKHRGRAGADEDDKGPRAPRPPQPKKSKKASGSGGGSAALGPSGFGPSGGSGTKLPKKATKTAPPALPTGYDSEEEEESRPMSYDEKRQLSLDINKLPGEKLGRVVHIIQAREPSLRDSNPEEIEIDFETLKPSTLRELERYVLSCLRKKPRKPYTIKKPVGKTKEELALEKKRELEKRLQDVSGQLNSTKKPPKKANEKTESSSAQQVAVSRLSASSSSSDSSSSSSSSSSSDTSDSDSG
Chain of Insulin-like growth factor 1 receptor (Homo sapiens) (P08069 31-736 limits assumed): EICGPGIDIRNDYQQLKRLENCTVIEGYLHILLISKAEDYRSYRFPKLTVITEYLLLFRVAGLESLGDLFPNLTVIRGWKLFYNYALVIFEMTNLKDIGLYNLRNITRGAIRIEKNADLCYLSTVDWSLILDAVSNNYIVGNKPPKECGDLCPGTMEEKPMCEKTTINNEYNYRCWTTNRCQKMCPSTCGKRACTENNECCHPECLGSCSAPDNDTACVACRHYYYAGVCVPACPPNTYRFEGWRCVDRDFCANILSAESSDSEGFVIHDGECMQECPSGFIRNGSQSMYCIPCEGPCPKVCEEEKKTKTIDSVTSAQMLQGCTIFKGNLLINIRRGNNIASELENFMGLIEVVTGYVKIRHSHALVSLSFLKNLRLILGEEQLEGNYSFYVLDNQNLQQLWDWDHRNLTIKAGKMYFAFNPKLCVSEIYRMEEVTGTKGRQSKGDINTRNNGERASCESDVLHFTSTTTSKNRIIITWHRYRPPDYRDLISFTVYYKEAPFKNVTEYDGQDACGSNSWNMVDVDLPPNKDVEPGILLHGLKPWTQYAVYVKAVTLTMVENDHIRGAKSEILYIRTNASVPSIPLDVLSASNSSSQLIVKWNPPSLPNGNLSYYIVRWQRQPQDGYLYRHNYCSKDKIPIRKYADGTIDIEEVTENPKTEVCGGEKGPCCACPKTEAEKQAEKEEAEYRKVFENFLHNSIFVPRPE
Chain of Insulin-like growth factor 1 receptor (Homo sapiens) (P08069 741-1367 limits assumed): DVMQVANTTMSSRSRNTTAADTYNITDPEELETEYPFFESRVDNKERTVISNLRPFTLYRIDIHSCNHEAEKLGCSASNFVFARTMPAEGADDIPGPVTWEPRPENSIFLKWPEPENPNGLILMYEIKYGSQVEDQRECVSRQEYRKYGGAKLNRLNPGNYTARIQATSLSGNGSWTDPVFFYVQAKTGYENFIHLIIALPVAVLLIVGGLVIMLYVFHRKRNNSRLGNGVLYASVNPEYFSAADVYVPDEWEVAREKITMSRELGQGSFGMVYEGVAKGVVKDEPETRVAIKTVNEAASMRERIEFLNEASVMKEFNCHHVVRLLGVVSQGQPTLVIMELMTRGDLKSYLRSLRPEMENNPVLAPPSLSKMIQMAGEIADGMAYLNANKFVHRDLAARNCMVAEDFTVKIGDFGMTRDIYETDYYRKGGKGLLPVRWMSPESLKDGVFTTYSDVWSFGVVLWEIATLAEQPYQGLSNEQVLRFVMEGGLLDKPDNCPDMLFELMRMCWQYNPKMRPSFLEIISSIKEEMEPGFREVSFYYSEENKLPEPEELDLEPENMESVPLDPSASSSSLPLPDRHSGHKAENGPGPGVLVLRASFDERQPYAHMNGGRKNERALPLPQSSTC
Chain of Bromodomain-containing protein 9 (Homo sapiens) (Q9H8M2 whole entry, the tested form may be a part): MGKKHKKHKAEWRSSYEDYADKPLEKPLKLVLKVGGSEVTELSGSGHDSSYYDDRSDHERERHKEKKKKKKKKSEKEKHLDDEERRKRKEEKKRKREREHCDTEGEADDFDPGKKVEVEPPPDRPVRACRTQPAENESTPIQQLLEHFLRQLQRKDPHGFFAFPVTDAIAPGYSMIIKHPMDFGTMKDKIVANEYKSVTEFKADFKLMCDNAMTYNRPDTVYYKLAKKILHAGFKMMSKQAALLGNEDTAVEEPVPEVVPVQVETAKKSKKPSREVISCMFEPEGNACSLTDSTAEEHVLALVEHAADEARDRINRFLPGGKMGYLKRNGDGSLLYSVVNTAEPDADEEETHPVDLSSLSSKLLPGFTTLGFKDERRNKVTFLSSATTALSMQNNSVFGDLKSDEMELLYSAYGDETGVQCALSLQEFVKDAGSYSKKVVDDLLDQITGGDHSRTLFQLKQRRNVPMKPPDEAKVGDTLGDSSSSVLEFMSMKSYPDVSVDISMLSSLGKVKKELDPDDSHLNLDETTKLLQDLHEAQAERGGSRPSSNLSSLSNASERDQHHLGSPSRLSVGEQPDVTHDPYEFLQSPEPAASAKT
Chain of Bromodomain adjacent to zinc finger domain protein 2B (Homo sapiens) (Q9UIF8 whole entry, the tested form may be a part): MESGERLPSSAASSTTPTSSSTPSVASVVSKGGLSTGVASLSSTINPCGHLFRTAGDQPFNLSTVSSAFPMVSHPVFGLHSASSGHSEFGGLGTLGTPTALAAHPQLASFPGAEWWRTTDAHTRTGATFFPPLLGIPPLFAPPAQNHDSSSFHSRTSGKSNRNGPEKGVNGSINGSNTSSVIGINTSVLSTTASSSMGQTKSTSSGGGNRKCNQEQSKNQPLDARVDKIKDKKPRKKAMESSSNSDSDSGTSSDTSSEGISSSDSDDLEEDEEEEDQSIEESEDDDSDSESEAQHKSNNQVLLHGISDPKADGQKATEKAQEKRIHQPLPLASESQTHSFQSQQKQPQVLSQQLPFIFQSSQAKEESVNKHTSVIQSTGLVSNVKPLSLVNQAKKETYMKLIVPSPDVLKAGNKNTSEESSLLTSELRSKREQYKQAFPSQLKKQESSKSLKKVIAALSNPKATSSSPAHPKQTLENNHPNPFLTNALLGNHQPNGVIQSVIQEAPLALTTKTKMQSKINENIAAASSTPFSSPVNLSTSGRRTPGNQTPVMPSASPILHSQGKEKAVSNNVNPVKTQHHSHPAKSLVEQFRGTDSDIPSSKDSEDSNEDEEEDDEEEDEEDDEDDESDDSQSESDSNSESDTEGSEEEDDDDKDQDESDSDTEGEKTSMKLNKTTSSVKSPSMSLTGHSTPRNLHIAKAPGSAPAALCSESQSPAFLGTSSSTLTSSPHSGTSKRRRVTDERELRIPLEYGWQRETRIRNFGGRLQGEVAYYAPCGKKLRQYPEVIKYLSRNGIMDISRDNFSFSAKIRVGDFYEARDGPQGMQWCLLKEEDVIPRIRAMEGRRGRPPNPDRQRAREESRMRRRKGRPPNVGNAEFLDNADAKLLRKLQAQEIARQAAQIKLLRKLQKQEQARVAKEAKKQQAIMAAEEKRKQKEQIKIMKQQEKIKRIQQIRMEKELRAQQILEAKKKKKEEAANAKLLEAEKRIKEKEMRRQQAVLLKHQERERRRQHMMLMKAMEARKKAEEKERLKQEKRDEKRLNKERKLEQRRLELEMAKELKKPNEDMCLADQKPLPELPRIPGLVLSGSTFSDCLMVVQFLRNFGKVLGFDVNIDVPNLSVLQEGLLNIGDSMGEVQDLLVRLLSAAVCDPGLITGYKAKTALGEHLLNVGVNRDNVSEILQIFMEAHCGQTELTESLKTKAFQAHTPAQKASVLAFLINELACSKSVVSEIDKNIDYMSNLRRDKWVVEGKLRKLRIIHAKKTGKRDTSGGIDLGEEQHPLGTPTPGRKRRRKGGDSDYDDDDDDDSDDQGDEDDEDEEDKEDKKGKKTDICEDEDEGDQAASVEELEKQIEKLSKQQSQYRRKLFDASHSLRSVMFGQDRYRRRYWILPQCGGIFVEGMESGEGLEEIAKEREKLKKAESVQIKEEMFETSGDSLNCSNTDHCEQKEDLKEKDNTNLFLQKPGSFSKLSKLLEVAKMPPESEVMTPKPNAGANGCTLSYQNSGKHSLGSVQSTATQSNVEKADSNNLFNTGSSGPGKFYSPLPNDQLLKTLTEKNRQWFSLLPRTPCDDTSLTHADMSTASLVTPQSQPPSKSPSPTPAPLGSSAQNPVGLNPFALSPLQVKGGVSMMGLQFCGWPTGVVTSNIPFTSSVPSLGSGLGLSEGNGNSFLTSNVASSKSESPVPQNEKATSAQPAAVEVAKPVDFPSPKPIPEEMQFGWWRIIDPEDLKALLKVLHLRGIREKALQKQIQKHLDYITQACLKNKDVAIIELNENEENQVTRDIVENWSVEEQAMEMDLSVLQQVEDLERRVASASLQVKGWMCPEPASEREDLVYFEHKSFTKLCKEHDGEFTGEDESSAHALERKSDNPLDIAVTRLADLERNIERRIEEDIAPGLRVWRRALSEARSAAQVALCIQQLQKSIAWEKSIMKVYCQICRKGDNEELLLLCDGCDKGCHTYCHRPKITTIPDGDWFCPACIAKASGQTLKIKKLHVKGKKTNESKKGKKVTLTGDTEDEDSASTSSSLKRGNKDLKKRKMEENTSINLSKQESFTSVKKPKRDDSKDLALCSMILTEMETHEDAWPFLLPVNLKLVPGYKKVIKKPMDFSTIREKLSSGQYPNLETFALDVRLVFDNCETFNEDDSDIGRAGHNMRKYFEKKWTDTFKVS

SMILES: Cc1ccc(-n2nc(C(=O)N3C[C@@H](C)N[C@@H](C)C3)nc2-c2ccc3c(c2)N(C2CCCC2)[C@H](C)C(=O)N3C)cc1
- Activity (AGS): Active
- AUC(0-inf) [1]: 2080 ng·h/mL
- Activity [2]: 70 to 100%
- Activity [3]: 70 to 100%
- inhibition in vivo at 50 mg/kg (MV4-11 [4]): 95.6%
- Tmax [5]: 90 min
- inhibition [6]: Active
- inhibition [7]: inactive
- Activity (HT-29): Active
- Tmax [8]: 30 min
- inhibition [9]: Active
- Cmax [10]: 1900 ng/mL
- Activity (MV4-11 [11]): Dose-dependent effect
- Activity [12]: < 5%
- Activity (MV4-11 [13]): Active
- Activity (NCI-H1299): Active
- TDI (Cytochrome P450 2C9): Not Active
- AUC(0-t) [14]: 2320 ng·h/mL
- Activity [15]: 50 to 70%
- AUC(0-inf) [16]: 4310 ng·h/mL
- Activity [17]: 70 to 100%
- inhibition [18]: Active
- AUC(0-t) [19]: 7380 ng·h/mL
- Activity (MDA-MB-468): Active
- Activity (MV4-11 [20]): Dose-dependent effect
- Activity [21]: 70 to 100%
- Tmax [22]: 24 min
